Source: ChEMBL document CHEMBL1157699, “New small-size peptides possessing antifungal activity” (Bioorg Med Chem, 2010)
Residues, ends and D or L forms follow the SMILES beside them.

Legend:
Cryptococcus neoformans [1] = test: Antifungal activity against Cryptococcus neoformans ATCC 32264 assessed as inhibition of fungal growth at 200 uM after 48 hrs by microbroth dilution method; assay type: functional; conditions: ATCC 32264, 48 h
In short: (§1)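 Cryptococcus run by CLSI M-27 A2 microbroth dilution in RPMI-1640. Peptide was diluted from DMSO stock to final 200, 100, 50, 25, 12.5, 6.25 and 3.125 µM. Inoculum was 1–5 × 10^3 CFU/ml from 24 h, 35 °C Sabouraud-chloramphenicol slants. Incubation was 48 h at 35 °C, moist and dark. % inhibition was taken from OD405 against a DMSO-containing growth control. Amphotericin B served as the positive control; tests in duplicate.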

Cryptococcus neoformans [2] = test: Antifungal activity against Cryptococcus neoformans ATCC 32264 assessed as inhibition of fungal growth at 100 uM after 48 hrs by microbroth dilution method; assay type: functional; conditions: ATCC 32264, 48 h; in short: as §1
Cryptococcus neoformans [3] = test: Antifungal activity against Cryptococcus neoformans ATCC 32264 assessed as inhibition of fungal growth at 50 uM after 48 hrs by microbroth dilution method; assay type: functional; conditions: ATCC 32264, 48 h; in short: as §1
Cryptococcus neoformans [4] = test: Antifungal activity against Cryptococcus neoformans ATCC 32264 assessed as inhibition of fungal growth at 25 uM after 48 hrs by microbroth dilution method; assay type: functional; conditions: ATCC 32264, 48 h; in short: as §1
Cryptococcus neoformans [5] = test: Antifungal activity against Cryptococcus neoformans ATCC 32264 assessed as inhibition of fungal growth at 12.5 uM after 48 hrs by microbroth dilution method; assay type: functional; conditions: ATCC 32264, 48 h; in short: as §1
Cryptococcus neoformans [6] = test: Antifungal activity against Cryptococcus neoformans ATCC 32264 assessed as inhibition of fungal growth at 6.25 uM after 48 hrs by microbroth dilution method; assay type: functional; conditions: ATCC 32264, 48 h; in short: as §1
Cryptococcus neoformans [7] = test: Antifungal activity against Cryptococcus neoformans ATCC 32264 assessed as inhibition of fungal growth at 3.125 uM after 48 hrs by microbroth dilution method; assay type: functional; conditions: ATCC 32264, 48 h; in short: as §1
Candida albicans [8] = test: Antifungal activity against Candida albicans ATCC 10231 assessed as inhibition of fungal growth at 200 uM after 24 hrs by microbroth dilution method; assay type: functional; conditions: ATCC 10231, 24 h
In short: (§2)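 CLSI M-27 A2 broth microdilution in RPMI-1640. Peptides were taken from DMSO stocks to final 200–3.125 µM (twofold series). Inoculum was 1–5 × 10^3 CFU/ml from 24 h Sabouraud-chloramphenicol slant cultures at 35 °C. Plates were incubated 24 h at 35 °C in a moist dark chamber. OD405 was read, and % inhibition was taken against a DMSO-matched growth control. Amphotericin B served as the positive control; duplicates.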

Candida albicans [9] = test: Antifungal activity against Candida albicans ATCC 10231 assessed as inhibition of fungal growth at 100 uM after 24 hrs by microbroth dilution method; assay type: functional; conditions: ATCC 10231, 24 h; in short: as §2
Candida albicans [10] = test: Antifungal activity against Candida albicans ATCC 10231 assessed as inhibition of fungal growth at 50 uM after 24 hrs by microbroth dilution method; assay type: functional; conditions: ATCC 10231, 24 h; in short: as §2
Candida albicans [11] = test: Antifungal activity against Candida albicans ATCC 10231 assessed as inhibition of fungal growth at 25 uM after 24 hrs by microbroth dilution method; assay type: functional; conditions: ATCC 10231, 24 h; in short: as §2
Candida albicans [12] = test: Antifungal activity against Candida albicans ATCC 10231 assessed as inhibition of fungal growth at 12.5 uM after 24 hrs by microbroth dilution method; assay type: functional; conditions: ATCC 10231, 24 h; in short: as §2
Cryptococcus neoformans [13] = test: Antifungal activity against Cryptococcus neoformans ATCC 32264 assessed as inhibition of fungal growth after 48 hrs by microbroth dilution method; assay type: functional; conditions: ATCC 32264, 48 h; in short: as §1
Candida albicans [14] = test: Antifungal activity against Candida albicans ATCC 10231 assessed as inhibition of fungal growth after 24 hrs by microbroth dilution method; assay type: functional; conditions: ATCC 10231, 24 h; in short: as §2
[15] = Toxicity in Poecilia reticulata assessed as mortality at 22.8 ug/ml after 24 hrs; assay type: organism-based; conditions: in vivo, read-out: Activity
In short: (§3)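 Acute toxicity in guppy (P. reticulata): 10 fish per concentration held in jars with the test solution for 96 h. Peptide added from aqueous stock diluted in DMSO to the final concentration. Dead fish counted and removed every 24 h, and condition noted. Percent mortality recorded at 96 h. Two experiments, each in triplicate.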

[16] = Toxicity in Poecilia reticulata assessed as mortality at 22.8 ug/ml after 48 hrs; assay type: organism-based; conditions: in vivo, read-out: Activity; in short: as §3
[17] = Toxicity in Poecilia reticulata assessed as mortality at 22.8 ug/ml after 72 hrs; assay type: organism-based; conditions: in vivo, read-out: Activity; in short: as §3
[18] = Toxicity in Poecilia reticulata assessed as mortality at 22.8 ug/ml after 96 hrs; assay type: organism-based; conditions: in vivo, read-out: Activity; in short: as §3

Molecule | inhibition at 200 µM (Cryptococcus neoformans [1]) [%] | inhibition at 100 µM (Cryptococcus neoformans [2]) [%] | inhibition at 50 µM (Cryptococcus neoformans [3]) [%] | inhibition at 25 µM (Cryptococcus neoformans [4]) [%] | inhibition at 12.5 µM (Cryptococcus neoformans [5]) [%] | inhibition at 6.25 µM (Cryptococcus neoformans [6]) [%] | inhibition at 3.125 µM (Cryptococcus neoformans [7]) [%] | inhibition at 200 µM (Candida albicans [8]) [%] | inhibition at 100 µM (Candida albicans [9]) [%] | inhibition at 50 µM (Candida albicans [10]) [%] | inhibition at 25 µM (Candida albicans [11]) [%] | inhibition at 12.5 µM (Candida albicans [12]) [%] | MIC50 (Cryptococcus neoformans [13]) [µM] | MIC (Cryptococcus neoformans [13]; read-out: MIC100) [µM] | MIC50 (Candida albicans [14]) [µM] | MIC (Candida albicans [14]; read-out: MIC100) [µM] | mortality at 24 h, 22.8 ug/ml [15] [%] | mortality at 48 h, 22.8 ug/ml [16] [%] | mortality at 72 h, 22.8 ug/ml [17] [%] | mortality at 96 h, 22.8 ug/ml [18] [%]
CC[C@H](C)[C@H](NC(=O)[C@H](CCC(N)=O)NC(=O)[C@@H](N)CCCNC(=N)N)C(=O)N[C@@H](CCCCN)C(N)=O (H-RQIK-NH2) | 55.4 | 36.6 | 18.4 | 17.5 | 11.2 | 19.9 | 12.2 | – | – | – | – | – | – | – | – | – | – | – | – | –
C[C@H](NC(=O)[C@H](CCC(N)=O)NC(=O)[C@@H](N)CCCNC(=N)N)C(=O)N[C@@H](CCCCN)C(N)=O (H-RQAK-NH2) | 0 | 0 | 0 | 0 | 0 | 0 | 0 | – | – | – | – | – | – | – | – | – | – | – | – | –
H-RQWKKWWQWRR-NH2 | 100 | 100 | 100 | 100 | 66.2 | – | – | 100 | 100 | 100 | 67.9 | 35.7 | ≤ 12.5 | 25 | ≤ 25 | 50 | 0 | 0 | 0 | 0
CC[C@H](C)[C@H](NC(=O)[C@@H](N)CCCCN)C(=O)N[C@@H](CCC(N)=O)C(=O)N[C@@H](CCCNC(=N)N)C(N)=O (H-KIQR-NH2) | 47.6 | 44.1 | 30.9 | 26.9 | 25.1 | 21.2 | 20.9 | – | – | – | – | – | – | – | – | – | – | – | – | –
CC(=O)N1CCN(c2ccc(OCC3COC(Cn4ccnc4)(c4ccc(Cl)cc4Cl)O3)cc2)CC1 (centres undefined) [KETOCONAZOLE] | 100 | 100 | 100 | 100 | 100 | 100 | 100 | 100 | 100 | 100 | 100 | 100 | – | – | – | – | – | – | – | –
C[C@H](N)C(=O)N[C@@H](C)C(=O)N[C@@H](C)C(=O)N[C@@H](C)C(N)=O (H-AAAA-NH2) | 25 | 24.6 | 17.3 | 20.4 | 11.8 | 12.4 | 5.93 | – | – | – | – | – | – | – | – | – | – | – | – | –
C[C@@H]1[C@H](O)[C@@H](C)/C=C/C=C/C=C/C=C/C=C/C=C/C=C/[C@H](O[C@@H]2O[C@H](C)[C@@H](O)[C@H](N)[C@@H]2O)C[C@@H]2O[C@](O)(C[C@@H](O)C[C@@H](O)[C@H](O)CC[C@@H](O)C[C@@H](O)CC(=O)O[C@H]1C)C[C@H](O)[C@H]2C(=O)O [AMPHOTERICIN B] | 100 | 100 | 100 | 100 | 100 | 100 | 100 | 100 | 100 | 100 | 100 | 100 | – | – | – | – | – | – | – | –
CC[C@H](C)[C@H](NC(=O)[C@H](CCC(N)=O)NC(=O)[C@@H](N)CCCNC(=N)N)C(=O)N[C@@H](CCCNC(=N)N)C(N)=O (H-RQIR-NH2) | 65.7 | 40.2 | 18.8 | 19.3 | 3.34 | 0 | 0 | – | – | – | – | – | – | – | – | – | – | – | – | –
CC[C@H](C)[C@H](NC(=O)[C@H](CCC(N)=O)NC(=O)[C@@H](N)CCCCN)C(=O)N[C@@H](CCCCN)C(N)=O (H-KQIK-NH2) | 3.72 | 0 | 0 | 0 | 0 | 0 | 0 | – | – | – | – | – | – | – | – | – | – | – | – | –
